Experimental data collected from several papers.
Each line is one published result; the experiments were not run side by side.
F10: Coagulation factor X (F10, Homo sapiens, UniProt P00742)
CNR2: Cannabinoid receptor 2 (CNR2, Homo sapiens, UniProt P34972)
Ribonuclease H1: Ribonuclease H1 (Homo sapiens, UniProt O60930)

Compound | target | assay | conditions | endpoint | value
N#CC(C#N)=Cc1ccc([N+](=O)[O-])c(O)c1 | Casein kinase I isoform alpha (CSNK1A1, Homo sapiens, UniProt P48729) | binding, SPR | – | Kd | > 50 µM
N=C(N)NCCC[C@H](NC(=O)[C@H](Cc1ccccc1)NC(=O)[C@H](CCC(N)=O)NC(=O)OCc1ccccc1)C(=O)c1nccs1 | F10 | cell-free assay | – | Ki | 0.016 µM
CC(C)(NC(=O)c1nn(CCCCCF)c2ccccc12)c1cccc(C(N)=O)c1 | CNR2 | ligand displacement, radioligand | cell membranes | Ki | 0.13 µM
CCOC(=O)c1ccc(OC(=O)CCCCCN=C(N)N)cc1 | F10 | enzyme activity, inhibitor | – | IC50 | 0.79 µM
CCCCCc1ccccc1C/C=C\C/C=C\C/C=C\CCCC(=O)N[C@H](C)CO | CNR2 | cAMP, agonist | – | EC50 | 0.678 µM
O=C1c2ccccc2C(c2ccccc2F)C(=O)N1O (centres unmarked) | Ribonuclease H1 | enzyme activity, inhibitor | – | IC50 | 4.64 µM
CS(=O)(=O)N[C@@H](CCC(N)=O)C(=O)N[C@@H](Cc1ccccc1)C(=O)N[C@@H](CCCNC(=N)N)C(=O)c1nc2ccccc2s1 | F10 | cell-free assay | – | Ki | 0.016 µM
O=c1c(-c2ccccc2)c(O)c2cc(-c3cccc(-c4ccccc4)c3)cnc2n1O | Ribonuclease H1 | enzyme activity, inhibitor | – | IC50 | > 10 µM
CC[C@H](C)[C@@H](C(=O)N1CCC[C@H]1c1nccs1)N(C)C(=O)[C@H](CC(C)C)N(C)C(=O)[C@H](Cc1ccc(OC)cc1)N(C)C(=O)/C=C(\C)OC | CNR2 | β-arrestin recruitment, antagonist | – | IC50 | 17.7 µM
CCCCC/C=C\C/C=C\C/C=C\Cc1ccccc1CCCC(=O)N[C@H](C)CO | CNR2 | cAMP, agonist | – | EC50 | 0.0125 µM
COc1cc2c(cc1OC)CN(CCc1ccc(NC(=O)c3cccc4c(=O)c5cccc(OC)c5[nH]c34)cc1)CC2 | D(1B) dopamine receptor (DRD5, Homo sapiens, UniProt P21918) | cell-free assay | – | Ki | > 10 µM
CCCCCn1nc(C(=O)NC(C)(C)c2cccc(C(N)=O)c2)c2ccccc21 | CNR2 | ligand displacement, radioligand | cell membranes | Ki | 0.25 µM
CCCCC/C=C\[C@H](C)/C=C\C/C=C\Cc1ccccc1CCCC(=O)N[C@H](C)CO | CNR2 | β-arrestin recruitment, agonist | – | EC50 | 0.213 µM
Cc1ccc(NC(=O)c2c(Nc3ccccc3)[nH]c(=O)n(O)c2=O)cc1 | Ribonuclease H1 | enzyme activity, inhibitor | – | IC50 | > 10 µM
COc1ccc(CCCCC(=O)C(F)(F)C(F)(F)F)cc1 | 85/88 kDa calcium-independent phospholipase A2 (PLA2G6, Homo sapiens, UniProt O60733) | enzyme activity, inhibitor | – | IC50 | 0.17 µM
CCCCC/C=C\[C@H](C)/C=C\C/C=C\Cc1ccccc1CCCC(=O)OC(CO)CO | CNR2 | cAMP, agonist | – | EC50 | 1.13 µM
CC(C)(NC(=O)c1nn(CCCCC#N)c2ccccc12)c1cccc(C(N)=O)c1 | CNR2 | ligand displacement, radioligand | cell membranes | Ki | 0.78 µM
